How the values were obtained:
[1] = system: MS2 coat protein; assay: apparent Kd, MS2 coat protein; higher = weaker binding; RNA-MaP array; theophylline 2 mM where present
In short: (§1)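 Stalled E. coli RNA polymerase transcribed each design on Illumina sequencing-chip clusters. The clusters were titrated with SNAP-549-labelled MS2 coat protein, starting at 0.7 or 1.5 nM and doubling up to 3 µM, first without ligand and then with constant ligand, in 100 mM Tris-HCl pH 7.5, 80 mM KCl, 4 mM MgCl2, BSA, DTT, yeast tRNA and Tween-20. Green signal was normalised to red-channel RNA signal and to the control-cluster median Fmax. The apparent Kd is the median of filtered binding-curve fits made for each cluster.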

[2] = system: MS2 coat protein; assay: apparent Kd, MS2 coat protein; higher = weaker binding; RNA-MaP array; tryptophan 2.4 mM where present
In short: as §1

[3] = designed as: OFF switch for theophylline, no ligand
[4] = ligand present: theophylline, designed as: OFF switch for theophylline
[5] = designed as: ON switch for theophylline, no ligand
[6] = ligand present: theophylline, designed as: ON switch for theophylline
[7] = designed as: ON switch for tryptophan, no ligand
[8] = ligand present: tryptophan, designed as: ON switch for tryptophan
[9] = designed as: OFF switch for tryptophan, no ligand
[10] = ligand present: tryptophan, designed as: OFF switch for tryptophan

AAUUGGGUUGGUGAGGUGGUUGGAGGCGAUACCAGCGUGGAAACACGCCCUUGGCAGCGCCAGGACAUGAGGAUCACCCAUGUUC
apparent Kd [1, 3]: 22.7 nM | apparent Kd [1, 4]: 35.2 nM

AGACAUGAGGAUCACCCAUGUAGUAUGGAUACCAGAUCCAGAUUUAUCCCUUGGCAGCUGUGGUACAGCGUUGGAUCGCUCCUAG
apparent Kd [1, 3]: 26.5 nM

UGACAUUGCUCAGAUACCAGACGUGAGGAUCACCCACGUGCCAACAUGAGGAUCACCCAUGUCCCUUGGCAGCUGAGCAAUGUCU
apparent Kd [1, 3]: 15.7 nM | apparent Kd [1, 4]: 183 nM

GAUACCAUGAUCCUCCUGGUAUCGGCUGAUACCAGCCAGCUGACUGGCCCUUGGCAGCAGCAUACAUGAGGAUCACCCAUGUUAA
apparent Kd [1, 5]: 88.3 nM | apparent Kd [1, 6]: 267 nM

ACCUACACGGAAACGUGUAGAAGUAAUGAUACCAGCAUGGAAACAUGCCCUUGGCAGCGUUACAUGAGGAUCACCCAUGUAUGUU
apparent Kd [1, 3]: 14.8 nM | apparent Kd [1, 4]: 32.4 nM

ACAUGAGGAUCACCCAUGUGCCGAGUUGAUACCAGACCCGCACUAGUCCCUUGGCAGCAACUACGUGUGGGACACCCAUGUUAAG
apparent Kd [1, 3]: 54.4 nM | apparent Kd [1, 4]: 71.3 nM

GGUGGCGGGACUGAUACCAGCCACCACCGAUAGACCACAUGAGGAUCACCCAUGUUGGGUGGCCCUUGGCAGCAGUCUUGCUGCU
apparent Kd [1, 5]: 542 nM | apparent Kd [1, 6]: 630 nM

CGGUUUGUGAUGGAUACCAGCAGAGUGAAUGUUUAUCCUGACAUGAGGAUCACCCAUGUGUGCCCUUGGCAGCUGUUGUGGGCUG
apparent Kd [1, 3]: 63.5 nM | apparent Kd [1, 4]: 89.4 nM

AGCAGUACAACAGAUACCAGACUUUUCAUGCCUUUAAUUACAUGAGGAUCACCCAUGUUUGUCCCUUGGCAGCUGUUGUACUGCA
apparent Kd [1, 3]: 41.9 nM | apparent Kd [1, 4]: 111 nM

ACAUGAAGAACAGCGGUGGGCGCGCUCGAUACCAGUACUUUGAUUUACCCUUGGCAGCGACAUGAGGAUCACCCAUGUGAGAUGA
apparent Kd [1, 3]: 18 nM | apparent Kd [1, 4]: 27.6 nM

AAAUAAAUCACAUGAGGAUCACCCAUGGAUACCAGGCCUGGAAACAGCCCUUGGCAGCCACAUGAGGAUCACCCAUGUGCUAAAU
apparent Kd [1, 3]: 190 nM | apparent Kd [1, 4]: 198 nM

CUGCCAUGCAGAGAUACCAGUGAGCUCAAAACAUGAGGAUCACCCAUGUAAAUUGCCGAUCACCCUUGGCAGCUCUGCAUGGCAG
apparent Kd [1, 5]: 9.78 nM | apparent Kd [1, 6]: 7.84 nM

ACAUGAAGAACAGCGGUGGGCGCGCUCGAUACCAGUACUUUAAAAUACCCUUGGCAGCGACAUGAGGAUCACCCAUGUGAGAUGA
apparent Kd [1, 3]: 15.3 nM | apparent Kd [1, 4]: 28.6 nM

AGCGACAUGCGUGAUACCAGCUACAUGAGGAUCACCCAUGUAAGUAGGAAACUACUGUGUAGCCCUUGGCAGCACAGUGCAUGUC
apparent Kd [1, 3]: 9.48 nM | apparent Kd [1, 4]: 26.6 nM

AGCACACAUCCUGAUACCAGAGACAUGAGGAUCACCCAUGUCCGAUCGUCCUGCCUCAGACUCCCUUGGCAGCAGGAUGUGUGCU
apparent Kd [1, 3]: 13.1 nM | apparent Kd [1, 4]: 32.4 nM

ACAUGAGGAUCACCCAUGUUCCUCAUUGAUACCAGUGAAAGAAGACGCCCUUGGCAGCGAGAAGAAGAAGAAGAAGUUUUUUUUU
apparent Kd [1, 3]: 606 nM | apparent Kd [1, 4]: 1340 nM

GAACAUGAGGAUCACCCAUGUAAAACAGAUACCAGUGAUAUAAUACACCCUUGGCAGCUGAAGCUGAAUAAUAAUUCCCUCAAGC
apparent Kd [1, 5]: 14.8 nM | apparent Kd [1, 6]: 16.4 nM

UCAGAUGAGGCGGCCGCCACUCGCGGAUAACGAUAGAUUAACAUGAGGAUCACCCAUGUGUCAUGGAGGACCGGGCCCAUGACAU
apparent Kd [2, 7]: 27.9 nM | apparent Kd [2, 8]: 23.7 nM

AGUGUCGGAGCGGCCGCCACUAGCACAUCUGGUCGCCAUGGCAACAUGAGGAUCACCCAUGUUGCUAGGACCGGGCUCAAUAUUU
apparent Kd [2, 9]: 9.38 nM | apparent Kd [2, 10]: 10.7 nM

CAAUGCAGGUCGGCCGCCACUACACACAUGAGGAUCACCCAUGUAGUUACUGGGUGAAGUGGCAGUAGGACCGGGACCUGCAUAA
apparent Kd [2, 7]: 373 nM | apparent Kd [2, 8]: 265 nM

UGUACCAUGUCGGCCGCCACUCAUGAUAAACAUGAGGAUCACCCAUGUAGCGUCAAAGACGCUAUGAGGACCGGGACAUGGUACU
apparent Kd [2, 7]: 35 nM | apparent Kd [2, 8]: 12.2 nM

ACAUGAGGAUCACCCAUGUGUGUAAAUCCUCGAGGACCGGUACGGCCGCCACUCGAACGAGUGUAAGAUGAAUGUUACAUUCAUC
apparent Kd [2, 7]: 105 nM | apparent Kd [2, 8]: 38.3 nM

ACAUGAGGAUCACCCAUGUACGGUAUCAAUCGAGGACCGGUACGGCCGCCACUCGGAAAUAGAAGCGAUUAUUAGUGUUCUUUGU
apparent Kd [2, 7]: 16.2 nM | apparent Kd [2, 8]: 15.1 nM

ACAUGAGGAUCACCCAUGUGUGUAAGUCCUCGAGGACCGGUACGGCCGCCACUCGAUUGAGUGUAAGUUGAAUGUAACAUUCAAC
apparent Kd [2, 7]: 16.7 nM | apparent Kd [2, 8]: 13.8 nM

AUUCAUGAAAACAUGACAUGAGGAUCACUCCGAGGACCGGUACGGCCGCCACUCGCGAGGAGGCACAUGAGGAUCACCCAUGUUA
apparent Kd [2, 7]: 114 nM | apparent Kd [2, 8]: 82.8 nM

UAUCGUCAGACGGCCGCCACUAGAACAUGAGGAUCACCCAUGUAGGCGGCCGAUUCCUCAUUAACUAGGACCGGGUCUGACGAAU
apparent Kd [2, 9]: 8.13 nM | apparent Kd [2, 10]: 9.67 nM

CUAUUUAUAGCGGCCGCCACUUACUCAUGAGGUAACAACAUGAGGAUCACCCAUGUUUGAGGAUCAAGGACCGGGCUAUGGAUAG
apparent Kd [2, 7]: 26 nM | apparent Kd [2, 8]: 20.1 nM

AGAUUCGACACGGCCGCCACUUGUGGUGGAUUAUCCUAUGUAAGACAUGAGGAUCACCCAUGUACAAGGACCGGGUGUUGAGUCU
apparent Kd [2, 9]: 308 nM | apparent Kd [2, 10]: 93.1 nM

AGGUGACAUGAGGAUCACCCAUGUGGCUUACGAGGACCGGUACGGCCGCCACUCGGUGUGACCUCCGCAUUCACAUAAUAAUCUU
apparent Kd [2, 7]: 53.9 nM | apparent Kd [2, 8]: 45.3 nM

CGCCACUCGAGUGAUCCUCACGAGUGGCUACGAGGACCGGUACGGCCGCCACUCGAAUUAACAUGAGGAUCACCCAUGUAAUCCA
apparent Kd [2, 7]: 86.3 nM | apparent Kd [2, 8]: 62.5 nM

AUCAUAAUAGACUCGUUAGAUUAUAUGGAACGAGGACCGGUACGGCCGCCACUCGUGAUGUACAUGAGGAUCACCCAUGUUAGCU
apparent Kd [2, 7]: 14.7 nM | apparent Kd [2, 8]: 15.2 nM

GCCGCUGCCGCGGUGUGUGUGGGUGGGUGACGAGGACCGGUACGGCCGCCACUCGCGAUCGCACAUGAGGAUCACCCAUGUGUAA
apparent Kd [2, 9]: 15 nM | apparent Kd [2, 10]: 21.8 nM

UACCCAUGAGUUGGAAAAGCUCAUGGGUAUCGAGGACCGGUACGGCCGCCACUCGGCUGUACAUGAGGAUCACCCAUGUCAGGGU
apparent Kd [2, 7]: 432 nM | apparent Kd [2, 8]: 585 nM

ACAUGAGGAUCACCCAUGUCAUGAGGUUCACGAGGACCGGUACGGCCGCCACUCGGGCUUCGGAUCACGGAUGUACAUGAUGAUC
apparent Kd [2, 7]: 84 nM | apparent Kd [2, 8]: 51.6 nM

UAUCGUCAGACGGCCGCCACUAGAACAUGAGGAUCACCCAUGUACUAGUGGCAUACCUCAUGAACUAGGACCGGGUCUGACGAAU
apparent Kd [2, 9]: 9.33 nM | apparent Kd [2, 10]: 9.25 nM

AAAAUAAUGGCGGCCGCCACUAACUCAUAUACAUCAUGUACAUGAGGAUCACCCAUGUAGGUGUAUAGGACCGGGCCAUAAUUAA
apparent Kd [2, 9]: 18.6 nM | apparent Kd [2, 10]: 25.6 nM

ACGUCGCAUAGGAAAACUAUGUGACGAAAUCGAGGACCGGUACGGCCGCCACUCGUCCUCAACAUGAGGAUCACCCAUGUAAUAA
apparent Kd [2, 9]: 18.7 nM | apparent Kd [2, 10]: 36.6 nM

CUACAUUUGUAGAAACCGGUCAACAAUAUUCGAGGACCGGUACGGCCGCCACUCGUAUAAUUUAAUACAUGAGGAUCACCCAUGU
apparent Kd [2, 7]: 14.8 nM | apparent Kd [2, 8]: 15.9 nM

GAUAUAUACUCGGCCGCCACUGAGAGAGUCAUGUAAACAUGAGGAUCACCCAUGUAAUAUAUAUACAGGACCGGGAGUAUAUUAA
apparent Kd [2, 9]: 14.8 nM | apparent Kd [2, 10]: 14.2 nM

AGCAACAAGUCGGCCGCCACUCUUUUAACAUGAGGAUCACCCAUGUUUAUAUCAUGGUUUUAAUAGAGGACCGGGACAGUUGCAU
apparent Kd [2, 9]: 35.1 nM | apparent Kd [2, 10]: 41.8 nM

GCUACAUGAGGAUCACCCAUGUAUGCGAGCCGAGGACCGGUACGGCCGCCACUCGCUUAACAUGAGGAUCACCCAUGUUGCUCGC
apparent Kd [2, 7]: 24 nM | apparent Kd [2, 8]: 14.8 nM

AUAUAUACAUGAGGAUCACCCAUGUUAUUUCGAGGACCGGUACGGCCGCCACUCGAUAGAGUAGAAGUAACAUUUGUUAGAUGAU
apparent Kd [2, 7]: 21.6 nM | apparent Kd [2, 8]: 13.2 nM

GGAUUCGGCACGGCCGCCACUGCGGUGGUGUGACAUGAGGAUCACCCAUGUUGUCAUGCGGCCCUUAGGACCGGGUGGCGUUUCC
apparent Kd [2, 9]: 49.7 nM | apparent Kd [2, 10]: 63.7 nM

GAGUAGAGGACGGCCGCCACUGAACAUGAGGAUCACCCAUGUCGUGAUCCGUUACCUAGGGUAGAUAGGACCGGGUCAUGUACUC
apparent Kd [2, 9]: 42.6 nM | apparent Kd [2, 10]: 42.5 nM

AAUGUAUGGCACAUGAGGAUCACCCAUGUGCGAGGACCGGUACGGCCGCCACUCGGUCAAGGGAUCUUACCUCUAUACAUUAAUG
apparent Kd [2, 9]: 10.4 nM | apparent Kd [2, 10]: 18.8 nM

AAUGUAUGGCACAUGAGGAUCACCCAUGUGCGAGGACCGGUACGGCCGCCACUCGGUCCUGGGAUCUUACAACUAUACAUUAAUG
apparent Kd [2, 9]: 13.2 nM | apparent Kd [2, 10]: 27 nM

GUUGAGACCUCGGCCGCCACUCGCCAUGAGGAUCUCCCAUGUAACAUGAGGAUCACCCAUGUACUGAGGACCGGGAGGUCCUUGU
apparent Kd [2, 7]: 12.4 nM | apparent Kd [2, 8]: 21.6 nM

GGCUUCAACUCGGCCGCCACUGGUGAUCCUCAUGUACAUGAGGAUCACCCAUGUACAUGAGACUACAGGACCGGGAGAUCAGCAA
apparent Kd [2, 7]: 8.34 nM | apparent Kd [2, 8]: 7.7 nM

AUUUAUUAGACGGCCGCCACUUGAAAGCGACCUCAUAAAUGGGAACAUGAGGAUCACCCAUGUAAGAGGACCGGGUCUAGUAGAU
apparent Kd [2, 7]: 104 nM | apparent Kd [2, 8]: 300 nM

GGACUCGUCACGGCCGCCACUGCGGUGGUGUGACAUGAGGAUCACCCAUGUUGUCAUGCGGCCCUUAGGACCGGGUGUCGCGUCC
apparent Kd [2, 9]: 63.1 nM | apparent Kd [2, 10]: 67.1 nM

GCGGACAUGAGGAUCACCCAUGUAAAUCCUCGAGGACCGGUACGGCCGCCACUCGAACGAGUGGCACGCGAGUGCGCACUCGCGU
apparent Kd [2, 7]: 24.7 nM | apparent Kd [2, 8]: 25.4 nM

GUGCUGGUAUCGGCCGCCACUGUAACAUGACAUCCCAGGGCCGACAUGAGGAUCACCCAUGUUAACAGGACCGGGAUAUCAACGA
apparent Kd [2, 9]: 14.2 nM | apparent Kd [2, 10]: 25.4 nM
